# From ChEMBL document CHEMBL1177681, “Hybrid diarylbenzopyrimidine non-nucleoside reverse transcriptase inhibitors as promising new leads for improved anti-HIV-1 chemotherapy” (Bioorg Med Chem, 2010)
# Tested on: not listed separately
# Experiment: Selectivity index, CC50 for human MT4 cells to EC50 for wild type HIV1 3B
# Type: toxicity, cell-based
# Settings: read-out: Ratio CC50/EC50
# Outline: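 Selectivity index is calculated as CC50 in uninfected MT-4 cells divided by EC50 against HIV-1 IIIB. Both come from parallel 4-day MTT readings at 37 °C, with infection at multiplicity of infection 0.02.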
row,SMILES,selectivity ratio
1,CCCOc1cc(C#N)cc(OCC)c1Oc1nc(Nc2ccc(C#N)cc2)nc2ccccc12,2080
2,Cc1cccc(Oc2nc(Nc3ccc(C#N)cc3)nc3ccccc23)c1,> 436
3,Cc1ccccc1Oc1nc(Nc2ccc(C#N)cc2)nc2ccccc12,> 6210
4,N#Cc1ccc(Nc2nc(Oc3ccc(Br)cc3)c3ccccc3n2)cc1,810
5,N#Cc1ccc(Nc2nc(Oc3ccccc3)c3ccccc3n2)cc1,> 279
6,Cc1cc(Br)c(Oc2nc(Nc3ccc(C#N)cc3)nc3ccccc23)c(Br)c1,1280
7,CCOc1cc(C#N)cc(Cl)c1Oc1nc(Nc2ccc(C#N)cc2)nc2ccccc12,2970

# Tested on: Human immunodeficiency virus 1
# Experiment: Antiviral activity against wild type HIV1 3B infected in human MT4 cells assessed as protection against virus-induced cytopathogenicity after 4 days by MTT assay
# Type: functional, organism-based
# Settings: Human immunodeficiency virus 1, 3B, MT4, 96 h
# Outline: (§1)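 MT-4 cells at 1 × 10⁵ cells/mL infected at multiplicity of infection 0.02, then immediately plated onto serial dilutions of compound (DMSO stocks of 50 mM or higher). After 4 days at 37 °C, viable cells counted by MTT. […] Virus stocks titrated in MT-4 cells as CCID50.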
row,SMILES,EC50 [µM]
1,CCCOc1cc(C#N)cc(OCC)c1Oc1nc(Nc2ccc(C#N)cc2)nc2ccccc12,0.058
2,Cc1cccc(Oc2nc(Nc3ccc(C#N)cc3)nc3ccccc23)c1,0.823
3,Cc1ccccc1Oc1nc(Nc2ccc(C#N)cc2)nc2ccccc12,0.057
4,N#Cc1ccc(Nc2nc(Oc3ccc(Br)cc3)c3ccccc3n2)cc1,0.264
5,N#Cc1ccc(Nc2nc(Oc3ccccc3)c3ccccc3n2)cc1,1.33
6,Cc1cc(Br)c(Oc2nc(Nc3ccc(C#N)cc3)nc3ccccc23)c(Br)c1,0.02
7,CCOc1cc(C#N)cc(Cl)c1Oc1nc(Nc2ccc(C#N)cc2)nc2ccccc12,0.0075

# Tested on: Human immunodeficiency virus 2
# Experiment: Antiviral activity against wild type HIV2 ROD infected in human MT4 cells assessed as protection against virus-induced cytopathogenicity after 4 days by MTT assay
# Type: functional, organism-based
# Settings: Human immunodeficiency virus 2, ISOLATE ROD, MT4, 96 h
# Outline: as §1
row,SMILES,EC50 [µM]
1,CCCOc1cc(C#N)cc(OCC)c1Oc1nc(Nc2ccc(C#N)cc2)nc2ccccc12,> 122
2,Cc1cccc(Oc2nc(Nc3ccc(C#N)cc3)nc3ccccc23)c1,> 355
3,Cc1ccccc1Oc1nc(Nc2ccc(C#N)cc2)nc2ccccc12,> 355
4,N#Cc1ccc(Nc2nc(Oc3ccc(Br)cc3)c3ccccc3n2)cc1,> 214
5,N#Cc1ccc(Nc2nc(Oc3ccccc3)c3ccccc3n2)cc1,> 369
6,Cc1cc(Br)c(Oc2nc(Nc3ccc(C#N)cc3)nc3ccccc23)c(Br)c1,≥ 4.6
7,CCOc1cc(C#N)cc(Cl)c1Oc1nc(Nc2ccc(C#N)cc2)nc2ccccc12,> 21

# Tested on: Human immunodeficiency virus 1
# Experiment: Antiviral activity against HIV1 with reverse transcriptase K103N, Y181C mutant infected in human MT4 cells assessed as protection against virus-induced cytopathogenicity after 4 days by MTT assay
# Type: functional, organism-based
# Settings: Human immunodeficiency virus 1, MT4, 96 h
# Outline: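 MT-4 cells at 1 × 10⁵ cells/mL were infected with the mutant HIV-1 at a multiplicity of infection of 0.02. Virus stocks were titred in MT-4 cells as CCID₅₀. Cells were plated at once onto serial compound dilutions, with DMSO stocks at 50 mM or higher. After 4 days at 37 °C, viable cells were counted by MTT. EC₅₀ is the concentration giving 50% protection from viral cytopathicity.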
row,SMILES,EC50 [µM]
1,CCCOc1cc(C#N)cc(OCC)c1Oc1nc(Nc2ccc(C#N)cc2)nc2ccccc12,> 122
2,Cc1cc(Br)c(Oc2nc(Nc3ccc(C#N)cc3)nc3ccccc23)c(Br)c1,0.59
3,CCOc1cc(C#N)cc(Cl)c1Oc1nc(Nc2ccc(C#N)cc2)nc2ccccc12,0.29

# Tested on: not listed separately
# Experiment: Cytotoxicity against human MT4 cells after 4 days by MTT assay
# Type: cell-based
# Settings: not given
# Outline: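 Uninfected MT-4 cells were run in parallel with the antiviral plates and exposed to serial compound dilutions (DMSO stocks of 50 mM or higher) for 4 days at 37 °C. Viability was read by MTT.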
row,SMILES,CC50 at 96 h [µM]
1,CCCOc1cc(C#N)cc(OCC)c1Oc1nc(Nc2ccc(C#N)cc2)nc2ccccc12,123
2,Cc1cccc(Oc2nc(Nc3ccc(C#N)cc3)nc3ccccc23)c1,355
3,Cc1ccccc1Oc1nc(Nc2ccc(C#N)cc2)nc2ccccc12,355
4,N#Cc1ccc(Nc2nc(Oc3ccc(Br)cc3)c3ccccc3n2)cc1,215
5,N#Cc1ccc(Nc2nc(Oc3ccccc3)c3ccccc3n2)cc1,370
6,Cc1cc(Br)c(Oc2nc(Nc3ccc(C#N)cc3)nc3ccccc23)c(Br)c1,25
7,CCOc1cc(C#N)cc(Cl)c1Oc1nc(Nc2ccc(C#N)cc2)nc2ccccc12,22
